Shown are actives, neighbours in structure and some others; about 2.8% of the full set was active somewhere.
E-selectin induc = E-selectin induction in HUVECs, primary screen, imaging, HUVEC, immunofluorescence imaging, single point; P16581; normalized: neutral wells 0, TNF-alpha wells 100; activation, % at 7.58 µM; hit rate 0.37% among 260,000; AID 686992, 2013;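 active = mean E-selectin-positive cell signal at least 10% of the positive control, reached in at least 60% of replicates, without over 20% cell loss; inconclusive = no rule given, readout overlaps actives, possibly toxicity-flagged; inactive = the rest, including those meeting only one limit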
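Test system – human umbilical vein endothelial cells (HUVEC), E-selectin induction · Input – 3,000 HUVEC seeded per well · Buffer or medium – EGM-2, gelatin · Compound dosing – single-point compound dose · Detection – immunofluorescence imaging · Measure – percent E-selectin-positive cells · Controls – TNF-alpha high, DMSO low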
SIRT5 block = SIRT5 desuccinylase inhibitors, primary screen, biochemical, fluorescence imaging, single point, set 5; NAD-dependent protein deacylase sirtuin-5, mitochondrial (Homo sapiens), Q9NXA8; Purified SirT5, succinyl-peptide AMC, trypsin-coupled fluorescence; inhibition, % at 15 µM; hit rate 1.1% among 330,000; in the data active = inhibition above about 15%; inconclusive = no clear call, values can overlap the other calls
Target sequence (Q9NXA8 whole entry, looked up): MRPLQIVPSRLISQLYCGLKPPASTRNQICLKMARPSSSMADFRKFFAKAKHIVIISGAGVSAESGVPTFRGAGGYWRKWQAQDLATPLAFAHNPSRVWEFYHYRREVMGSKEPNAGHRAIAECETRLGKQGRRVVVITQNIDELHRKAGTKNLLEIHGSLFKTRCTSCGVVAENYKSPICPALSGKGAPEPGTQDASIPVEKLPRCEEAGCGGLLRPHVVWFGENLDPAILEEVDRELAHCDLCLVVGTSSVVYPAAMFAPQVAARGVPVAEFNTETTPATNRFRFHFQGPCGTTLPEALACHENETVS
DENV2 CPE = inhibitors of DENV2 cytopathic effect, primary screen, cell-based, plate reader, single concentration; DENV2-infected cells, cytopathic effect rescue; CPE inhibition, % at 9.99 µM; hit rate 1.7% among 350,000; in the data active = CPE inhibition above about 20%, passing the limit was not always enough; inconclusive = no clear call, values can overlap the other calls; tested in BHK-21 cells;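 also: 0% = median of neutral control wells and 100% = median of positive control wells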
Numbers without * were called inactive; ? = inconclusive; · = not tested or not shown.

SMILES	E-selectin induc	SIRT5 block	DENV2 CPE
N#Cc1cccc(-c2ccc(C3[C@H]4CNC[C@@H]3N4Cc3cc(F)ccc3F)cc2)c1 (stereo partly drawn)	-0.1	0.1	-4.5
CN1C(=O)N[C@@H]2c3ccccc3O[C@@]1(C)[C@@H]2COC(=O)c1ccc([N+](=O)[O-])cc1	·	1.7	38.3*
O=C(C[C@@H]1C=C[C@H](NC(=O)Nc2ccc(F)cc2)[C@@H](CO)O1)NCc1cccc(F)c1	-0.2	-3.3	2.6
C[C@H]1CN([C@@H](C)CO)C(=O)c2cccc(NC(=O)C3CC3)c2O[C@@H]1CN(C)C(=O)NC1CCCCC1	0.1	5.7	54.1*
O=[N+]([O-])c1cc(Cl)c(O)c2ncccc12	0.1	7.8	-2.7
C[C@H](CO)N1C[C@H](C)[C@@H](CN(C)Cc2ccc(Cl)c(Cl)c2)Oc2ccc(NC(=O)CCC(F)(F)F)cc2CC1=O	-8.1	20.3*	-2.4
Cc1noc(C)c1S(=O)(=O)N(C)C[C@@H]1Oc2c(cccc2N(C)C)C(=O)N([C@H](C)CO)C[C@H]1C	-0.1	-3.6	1.6
COc1ccc(S(=O)(=O)Nc2ccc3c(c2)C(=O)N([C@H](C)CO)C[C@H](C)[C@H](CN(C)C(=O)Nc2ccc4c(c2)OCO4)OCCCC[C@H](C)O3)cc1	-0.2	17.4*	-1.6
C[C@@H]1CN([C@H](C)CO)C(=O)c2cc(NC(=O)Cc3cn(C)c4ccccc34)ccc2O[C@@H]1CN(C)CC1CCCCC1	-0.2	3.5	-0.1
C[C@@H]1CCCCO[C@@H](CN(C)C(=O)c2ccncc2)[C@@H](C)CN([C@H](C)CO)C(=O)c2cc(NS(=O)(=O)c3ccc(F)cc3)ccc2O1	-0.1	-3.3	10.1
COc1cc(/C=C(/C#N)C(=O)Nc2cc(C(F)(F)F)ccc2Cl)ccc1OCC(=O)Nc1cccc(C(F)(F)F)c1	-0.1	16.2*	2.0
CC(C)CC#Cc1cnc2c(c1)C(=O)N([C@@H](C)CO)C[C@H](C)[C@@H](CN(C)Cc1ccccn1)O2	-0.2	-1.0	5.5
Cc1ccc(-n2ncc3c2CCCC3NC(=O)CCc2c(C)noc2C)cc1C (stereo not drawn)	·	0.1	63.8*
COc1ccc(-c2ccc3c(c2)[C@@H]2[C@@H](CCN2S(=O)(=O)c2ccccc2C)[C@H](CO)N3)cc1	-0.1	6.9	-5.2
Cc1noc(C)c1S(=O)(=O)Nc1ccc2c(c1)C(=O)N([C@@H](C)CO)C[C@H](C)[C@H](CN(C)Cc1ccc(C(F)(F)F)cc1)OCCCC[C@H](C)O2	-0.1	9.0	-3.0
C[C@@H](NC(=O)C[C@@H]1CC[C@@H]2[C@H](COC[C@@H](O)CN2C(=O)Nc2ccccc2)O1)c1ccccc1	0.0	2.0	1.5
C/C=C/c1ccc2c(c1)O[C@H](CN(C)C(=O)NC1CCCC1)[C@@H](C)CN([C@@H](C)CO)S2(=O)=O	0.2	-1.5	-8.7
C/C=C/c1cnc2c(c1)C(=O)N([C@@H](C)CO)C[C@H](C)[C@@H](CN(C)C(=O)Nc1ccc(OC)cc1)O2	0.6	2.7	11.9
O=C(C[C@H]1CC[C@@H]2[C@H](COC[C@H](O)CN2Cc2ccc3c(c2)OCO3)O1)N1CCOCC1	-0.2	-0.6	-5.3
C[C@H](CO)N1C[C@H](C)[C@H](CN(C)S(=O)(=O)c2ccc(Cl)cc2)OCCCC[C@H](C)Oc2ccc(NS(=O)(=O)c3ccccc3)cc2C1=O	-0.2	1.3	-2.2
CC(=O)N1[C@@H]2Cn3c(ccc(C4=CCCC4)c3=O)[C@H]1[C@@H](C(=O)N[C@H](C)c1ccccc1)[C@@H]2CO	0.1	-21.7	15.8
O=C(CC1CC1)Nc1ccc2c(c1)[C@H]1C[C@H](CC(=O)N3CCOCC3)O[C@H](CO)[C@H]1O2	0.2	·	7.9
CCCCCNCc1ccc(OCc2ccc(Cl)nc2)c(OC)c1	·	·	31.4*
COc1ccc(C(CC(=O)N2CCCCC2)c2c(OC)cc(OC)c3c(-c4ccccc4)cc(=O)oc23)cc1 (stereo not drawn)	-0.3	·	71.5*
COc1cc2sc3cc(NCCCN4CCOCC4)ccc3c(=O)c2cc1OC	-0.2	·	2.1
SMILES	E-selectin induc	SIRT5 block	DENV2 CPE
O=S(=O)(c1ccc2c(c1)OCCO2)N1CCCN(S(=O)(=O)c2c(F)cccc2F)CC1	-0.1	-0.3	89.7*
C[C@@H]1CN([C@@H](C)CO)C(=O)CCCn2cc(nn2)CO[C@@H]1CN(C)Cc1ccc(O)cc1	0.0	1.7	-4.8
C[C@@H](O)C#Cc1ccc([C@@H]2[C@H](CO)N3CCCCN(C(=O)c4ccncc4)C[C@@H]23)cc1	1.0	-2.0	8.3
C[C@H]1CN([C@@H](C)CO)C(=O)c2cc(NC(=O)Nc3ccccc3)ccc2O[C@@H]1CN(C)Cc1ccc(Oc2ccccc2)cc1	0.3	3.7	7.2
C[C@@H]1CN([C@H](C)CO)C(=O)c2cc(NC(=O)c3ccccc3)ccc2O[C@@H](C)CCCCO[C@@H]1CN(C)S(=O)(=O)c1ccc(F)cc1	0.0	6.5	98.1*
COc1cccc(-c2ccc(C3[C@H]4CNC[C@@H]3N4Cc3cc(F)ccc3F)cc2)c1 (stereo partly drawn)	-0.1	-5.4	-9.6
Cc1cccc(C(=O)N2CCC(=O)N(C(COCc3ccc(Cl)cc3)Cc3ccccc3)CC2)c1 (stereo not drawn)	0.0	-2.0	0.9
CCc1c(C)nn(C(=O)/C(C#N)=C\N(C)C)c1C	3.4	16.3*	-1.9
C[C@H](CO)N1C[C@H](C)[C@@H](CN(C)S(=O)(=O)c2ccc(F)cc2)Oc2c(NC(=O)Nc3ccc4c(c3)OCO4)cccc2C1=O	-0.1	4.0	-13.3
O=C(C[C@H]1CC[C@H]2[C@@H](COC[C@@H](O)CN2C(=O)c2ccc3c(c2)OCO3)O1)NC1CCC1	0.0	9.1	-5.7
Cc1noc(C)c1S(=O)(=O)Nc1ccc2c(c1)C(=O)N([C@H](C)CO)C[C@@H](C)[C@H](CN(C)Cc1ccc(Cl)c(Cl)c1)OCCCC[C@@H](C)O2	-0.3	17.0*	-0.3
COc1ccc2c3c([nH]c2c1)[C@@H](CO)N(Cc1cccc(F)c1)CC31CN(Cc2ccccn2)C1	-0.2	0.1	38.8*
C[C@H](CO)N1C[C@H](C)[C@@H](CN(C)C(=O)Nc2cc(F)ccc2F)Oc2cc(/C=C/c3ccccc3)ccc2S1(=O)=O	1.1	21.4*	0.0
CCCN1C[C@@H](C)[C@@H](OC)CN(C)C(=O)c2cc(NS(=O)(=O)c3ccccc3)ccc2OC[C@@H]1C	0.0	-1.7	-2.1
COCc1cn(CC[C@@H]2CC[C@H](NC(=O)Nc3ccc(OC)cc3)[C@H](CO)O2)nn1	-1.5	4.2	4.3
O=C(NC1CCCC1)C(c1ccc(F)cc1)N(C(=O)c1csnn1)c1ccccc1F (stereo not drawn)	·	-1.9	0.1
CCCN(C)C[C@@H]1Oc2cc(C#CCC(C)C)ccc2S(=O)(=O)N([C@H](C)CO)C[C@@H]1C	0.6	2.4	34.3*
CO[C@@H]1CN(C)C(=O)c2ccc(NS(C)(=O)=O)cc2OC[C@@H](C)N(C(=O)c2ccc3c(c2)OCO3)C[C@@H]1C	3.9	·	·
O=C(COc1ccccc1/C=C1\SC(=O)NC1=O)Nc1ccc(F)cc1	·	-2.9	·
O=C(Nc1ccc(F)cc1)Nc1ccc2c(c1)[C@H]1C[C@H](CC(=O)N3CCCCC3)O[C@H](CO)[C@H]1O2	0.0	·	7.4
COCC#Cc1cnc2c(c1)C(=O)N([C@H](C)CO)C[C@H](C)[C@@H](CN(C)Cc1ccc3c(c1)OCO3)O2	0.8	-3.5	-9.6
O=C(/C=C/c1ccco1)Nc1cccc(C(=O)Nc2ccccc2C(=O)O)c1	·	21.1*	?
COc1ccc2c3c([nH]c2c1)[C@H](CO)N(Cc1ccccn1)CC31CCN(C(C)=O)CC1	-0.3	·	6.7
Cc1ccccc1-c1ccc([C@@H]2[C@H]3CN(S(C)(=O)=O)CCCCN3[C@H]2CO)cc1	0.9	-0.4	-4.0
Cc1ccc(N(C(=O)c2csnn2)C(C(=O)NC(C)(C)C)c2ccccn2)cc1 (stereo not drawn)	4.5	-1.5	1.7
CCN(C[C@@H]1[C@@H](c2ccccc2)[C@@H](CO)N1CC1CC1)C(=O)c1ccccc1F	0.0	5.8	-14.3
